Experimental data reported in ChEMBL document CHEMBL4406918, “Inhibitory Effects of Multivalent Polypeptides on the Proliferation and Metastasis of Breast Cancer Cells” (ACS Med Chem Lett, 2019).
Activity calls are given as the source filed them. The calls are words filed in the database; no cut-off is given here. Where a SMILES comes first, the peptide text is derived from it. Side-chain parts run from the residue outwards.

Tests used:
[1] = test system: 4T1; experiment: Antiinvasive activity in mouse 4T1 cells assessed as inhibition of cell invasion at 0.2 mM incubated for 24 hrs by crystal violet staining based matrigel invasion assay relative to control; format: functional; conditions: 4T1, 24 h
Summary of the method: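 4T1 cells, Matrigel-coated Transwell invasion with 0.2 mM compound. Invasion rate comes from counting cells on the underside of the Matrigel-coated porous membrane, relative to untreated control. Mean ± SD, n = 3.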

[2] = Toxicity in BALB/c mouse xenografted with mouse 4T1 cells assessed as change in serum creatinine level at 10 mg/kg administered intratumorally and measured after 24 days; format: organism-based; conditions: in vivo, other, 576 h
[3] = Toxicity in BALB/c mouse xenografted with mouse 4T1 cells assessed as change in blood urea nitrogen level at 10 mg/kg administered intratumorally and measured after 24 days; format: organism-based; conditions: in vivo, other, 576 h
[4] = test system: 4T1; experiment: Antitumour activity against mouse 4T1 cells xenografted in BALB/c mouse assessed as increase in damage of tumor tissue at 10 mg/kg administered intratumorally and measured after 24 days by H and E staining based inverted optical microscopic method; format: functional, organism-based
Summary of the method: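 Tumours from 4T1-bearing BALB/c mice given 6 doses of 10 mg/kg (saline control) were sectioned and stained with H&E, plus CD31, Ki-67 and TUNEL.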

[5] = Stability in fetal bovine serum assessed as parent compound remaining measured after 12 hrs by RP-HPLC analysis; format: ADME, cell-free, Bos taurus; conditions: cattle, read-out: Stability
Summary of the method: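 Peptides incubated in serum, and the fraction of intact YSL was measured over time up to 12 h, including a 4 h point.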

[6] = test system: 4T1; experiment: Antiproliferative activity against mouse 4T1 cells at 0.1 mM incubated for 24 hrs by MTT assay; format: functional, cell-based
[7] = test system: 4T1; experiment: Antiproliferative activity against mouse 4T1 cells assessed as cell death at 0.2 mM incubated for 24 hrs by MTT assay relative to control; format: functional
Summary of the method: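 Mouse 4T1 breast cancer cells exposed for 24 h (doses include 0.1 and 0.2 mM), then read by MTT for viability or cell death. Mean ± SD, n = 6.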

[8] = test system: Erythrocyte; experiment: Hemolytic activity in BALB/c mouse RBC at 3.2 mM incubated for 2 hrs by UV-Vis spectrophotometric analysis; format: ADME, cell-based; conditions: 3200 µM
Summary of the method: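 Hemolysis assay on red blood cells with dendrimers up to 3.2 mM. Result is expressed as hemolysis rate, with under 5% taken as acceptable.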

[9] = test system: 4T1; experiment: Induction of apoptosis in mouse 4T1 cells at 0.8 mM incubated for 24 hrs by PI staining based inverted microscopic method; format: functional, cell-based
Summary of the method: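 Live–dead staining of 4T1 cells after 24 h exposure, with PI uptake imaged microscopically. A higher 0.8 mM dose was also tested.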

[10] = test system: 4T1; experiment: Induction of cell cycle arrest in mouse 4T1 cells assessed as accumulation at G0/G1 phase at 0.4 mM incubated for 24 hrs by PI staining based flow cytometric analysis (reference value: 37.78%); format: functional
[11] = test system: 4T1; experiment: Induction of cell cycle arrest in mouse 4T1 cells assessed as accumulation at S phase at 0.4 mM incubated for 24 hrs by PI staining based flow cytometric analysis (Rvb =42.35%); format: functional
[12] = test system: 4T1; experiment: Induction of cell cycle arrest in mouse 4T1 cells assessed as accumulation at G2/M phase at 0.4 mM incubated for 24 hrs by PI staining based flow cytometric analysis (reference value: 19.82%); format: functional
[13] = test system: 4T1; experiment: Induction of apoptosis in mouse 4T1 cells assessed as viable cells at 0.4 mM incubated for 24 hrs by Annexin V-FITC/PI based FACS analysis (reference value: 92.2%); format: functional; conditions: 4T1, 24 h, read-out: Activity
[14] = test system: 4T1; experiment: Induction of apoptosis in mouse 4T1 cells assessed as early apoptotic cells at 0.4 mM incubated for 24 hrs by Annexin V-FITC/PI based FACS analysis (reference value: 0.76%); format: functional
[15] = test system: 4T1; experiment: Induction of apoptosis in mouse 4T1 cells assessed as late apoptotic cells at 0.4 mM incubated for 24 hrs by Annexin V-FITC/PI based FACS analysis (reference value: 6.62%); format: functional
[16] = test system: 4T1; experiment: Induction of apoptosis in mouse 4T1 cells assessed as necrotic cells at 0.4 mM incubated for 24 hrs by Annexin V-FITC/PI based FACS analysis (reference value: 0.47%); format: functional
[17] = test system: 4T1; experiment: Inhibition of cell migration in mouse 4T1 cells assessed as wound closure rate at 0.2 mM measured up to 36 hrs by inverted optical microscopic method based wound healing assay (reference value: 82%); format: functional; parameters: scale not given: the % may be the effect or the level left
[18] = test system: 4T1; experiment: Inhibition of cell migration in mouse 4T1 cells assessed as migration frequency at 0.2 mM incubated for 24 hrs by crystal violet staining based transwell assay relative to control; format: functional; parameters: scale not given: the % may be the effect or the level left
Summary of the method: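 4T1 cells, Transwell migration with 24 h exposure to 0.2 mM. Migration rate comes from counting cells on the bottom of the porous membrane. Mean ± SD, n = 3.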

[19] = test system: 4T1; experiment: Inhibition of metastasis in mouse 4T1 cells assessed as formation of pseudopods at 0.2 mM incubated for 24 hrs by SEM analysis; format: functional, cell-based
Summary of the method: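 4T1 cells treated 24 h, then imaged by scanning electron microscopy for pseudopod formation. Dendrimers were tested at 0.2 mM and the reference at 10–5 mM.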

[20] = test system: 4T1; experiment: Inhibition of metastasis in mouse 4T1 cells assessed as disruption in F-actin arrangement at 0.2 mM incubated for 24 hrs by Hoechst 33342 staining based confocal laser scanning microscopic method; format: functional, cell-based
Summary of the method: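 After 24 h at 0.2 mM, 4T1 cells were stained for F-actin with Alexa Fluor 488 phalloidin and for nuclei with Hoechst 33342, then imaged by fluorescence for cytoskeletal arrangement and cell morphology.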

[21] = test system: 4T1; experiment: Inhibition of metastasis in mouse 4T1 cells assessed as cell shrinkage at 0.2 mM incubated for 24 hrs by Hoechst 33342 staining based confocal laser scanning microscopic method; format: functional
Summary of the method: (§1)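 After 24 h treatment, 4T1 cells were stained with Alexa Fluor 488 phalloidin for F-actin and Hoechst 33342 for nuclei, then imaged by fluorescence microscopy to assess cytoskeleton and cell morphology.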

[22] = test system: 4T1; experiment: Inhibition of metastasis in mouse 4T1 cells assessed as shortening in actin filaments at 0.2 mM incubated for 24 hrs by Hoechst 33342 staining based confocal laser scanning microscopic method; format: functional, cell-based; summary of the method: as §1
[23] = test system: 4T1; experiment: Antitumour activity against mouse 4T1 cells xenografted in BALB/c mouse assessed as increase in cytotoxic tumor cell death at 10 mg/kg administered intratumorally and measured after 24 days by H and E staining based inverted optical microscopic method; format: functional, organism-based
Summary of the method: (§2)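 BALB/c mice bearing subcutaneous 4T1 tumours received 6 doses at 10 mg/kg body weight, matched for YSL monomer molar amount, with saline as control. Tumour sections were stained for H&E, CD31, Ki-67 and TUNEL. n = 5.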

[24] = test system: 4T1; experiment: Antitumour activity against mouse 4T1 cells xenografted in BALB/c mouse assessed as increase in number of TUNEL positive cells at 10 mg/kg administered intratumorally and measured after 24 days by H and E staining based inverted optical microscopic method; format: functional, organism-based; summary of the method: as §2
[25] = test system: 4T1; experiment: Antitumour activity against mouse 4T1 cells xenografted in BALB/c mouse assessed as reduction in number of lung tumor metastatic nodules at 10 mg/kg administered intratumorally and measured after 24 days by H and E staining based inverted optical microscopic method; format: functional, organism-based
Summary of the method: (§3)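 After 6 doses of 10 mg/kg to 4T1 tumour-bearing BALB/c mice (saline control), lungs were photographed whole and examined histopathologically for the number and size of metastatic nodules.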

[26] = test system: 4T1; experiment: Antitumour activity against mouse 4T1 cells xenografted in BALB/c mouse assessed as reduction in size of lung tumor metastatic nodules at 10 mg/kg administered intratumorally and measured after 24 days by H and E staining based inverted optical microscopic method; format: functional, organism-based; summary of the method: as §3
[27] = Toxicity in BALB/c mouse xenografted with mouse 4T1 cells assessed as induction of morphological lesions in liver at 10 mg/kg administered intratumorally and measured after 24 days by H and E staining based inverted optical microscopic method; format: organism-based; conditions: in vivo, other, 576 h
[28] = Toxicity in BALB/c mouse xenografted with mouse 4T1 cells assessed as induction of morphological lesions in heart at 10 mg/kg administered intratumorally and measured after 24 days by H and E staining based inverted optical microscopic method; format: organism-based; conditions: in vivo, other, 576 h
[29] = Toxicity in BALB/c mouse xenografted with mouse 4T1 cells assessed as induction of morphological lesions in spleen at 10 mg/kg administered intratumorally and measured after 24 days by H and E staining based inverted optical microscopic method; format: organism-based; conditions: in vivo, other, 576 h
[30] = Toxicity in BALB/c mouse xenografted with mouse 4T1 cells assessed as induction of morphological lesions in kidney at 10 mg/kg administered intratumorally and measured after 24 days by H and E staining based inverted optical microscopic method; format: organism-based; conditions: in vivo, other, 576 h
[31] = Toxicity in BALB/c mouse xenografted with mouse 4T1 cells assessed as change in body weight at 10 mg/kg administered intratumorally and measured after 24 days; format: organism-based; conditions: in vivo, other, 576 h
Summary of the method: (§4)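 BALB/c mice bearing subcutaneous 4T1 tumours received 6 doses of 10 mg/kg, with equal YSL-monomer molar amounts across compounds and saline as control. Tumour volume growth curves and body weights were tracked. Mean ± SD, n = 5.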

[32] = target: Matrix metalloproteinase-9 (Mus musculus) (UniProt P41245); experiment: Residual MMP9 activity in mouse 4T1 cells at 0.2 mM incubated for 24 hrs by coomassie brilliant blue staining based gelatin zymography assay relative to control
[33] = test system: 4T1; experiment: Antitumour activity against mouse 4T1 cells xenografted in BALB/c mouse assessed as inhibition in tumor growth at 10 mg/kg administered intratumorally and measured every 3 days for 24 days; format: functional, organism-based; summary of the method: as §4

Sequence of Matrix metalloproteinase-9 (Mus musculus) (P41245 whole entry): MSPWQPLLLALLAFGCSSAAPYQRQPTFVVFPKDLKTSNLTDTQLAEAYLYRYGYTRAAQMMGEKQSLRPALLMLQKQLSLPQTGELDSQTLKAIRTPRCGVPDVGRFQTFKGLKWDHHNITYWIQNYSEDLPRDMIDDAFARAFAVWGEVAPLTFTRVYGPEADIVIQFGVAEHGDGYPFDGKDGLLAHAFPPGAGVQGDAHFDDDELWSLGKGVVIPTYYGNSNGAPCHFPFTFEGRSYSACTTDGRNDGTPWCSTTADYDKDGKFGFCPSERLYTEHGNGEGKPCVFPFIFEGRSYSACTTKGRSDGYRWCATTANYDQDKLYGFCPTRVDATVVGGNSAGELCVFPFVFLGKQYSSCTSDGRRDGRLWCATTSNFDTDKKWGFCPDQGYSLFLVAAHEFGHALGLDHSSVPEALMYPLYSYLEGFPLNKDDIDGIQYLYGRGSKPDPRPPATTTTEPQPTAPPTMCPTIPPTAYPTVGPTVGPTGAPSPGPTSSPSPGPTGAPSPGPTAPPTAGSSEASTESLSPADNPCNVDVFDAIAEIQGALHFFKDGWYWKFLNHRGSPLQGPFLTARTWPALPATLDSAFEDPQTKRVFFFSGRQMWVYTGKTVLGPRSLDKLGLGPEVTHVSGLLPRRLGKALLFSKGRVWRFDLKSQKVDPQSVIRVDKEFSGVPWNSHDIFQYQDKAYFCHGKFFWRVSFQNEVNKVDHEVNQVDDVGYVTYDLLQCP

SMILES | inhibition at 200 µM [1] | Activity [2] | Activity [3] | Activity [4] | remaining at 12 h [5] | Activity [6] | Activity [7] | Activity [8] | Activity [9] | Activity [10] | Activity [11] | Activity [12] | viability at 400 µM [13] | Activity [14] | Activity [15] | Activity [16] | Activity [17] | Activity [18] | F-actin disruption (qualitative) [20] | Activity [24] | further results
COC(=O)[C@H](CCCCNC(=O)[C@H](CCCCNC(=O)[C@H](CC(C)C)NC(=O)[C@H](CO)NC(=O)[C@@H](N)Cc1ccc(O)cc1)NC(=O)[C@H](CC(C)C)NC(=O)[C@H](CO)NC(=O)[C@@H](N)Cc1ccc(O)cc1)NC(=O)[C@H](CCCCNC(=O)[C@H](CC(C)C)NC(=O)[C@H](CO)NC(=O)[C@@H](N)Cc1ccc(O)cc1)NC(=O)[C@H](CC(C)C)NC(=O)[C@H](CO)NC(=O)[C@@H](N)Cc1ccc(O)cc1 | 41% | Non-Toxic | Non-Toxic | Active | > 80% | inactive | 10% | Non-Toxic | Active | 38.06% | 46.98% | 15.31% | 77.7% | 0.7% | 20.4% | 1.23% | 76% | 39% | Active | Active | inhibition [19]: inactive; inhibition [21]: Active; inhibition [22]: Active; Activity [23]: Active; Activity [25]: Active; Activity [26]: Active; Activity [27]: Non-Toxic; Activity [28]: Non-Toxic; Activity [29]: Non-Toxic; Activity [30]: Non-Toxic; Activity [31]: Non-Toxic; residual activity [32]: 70%
COC(=O)[C@H](CCCCNC(=O)[C@H](CC(C)C)NC(=O)[C@H](CO)NC(=O)[C@@H](N)Cc1ccc(O)cc1)NC(=O)[C@H](CC(C)C)NC(=O)[C@H](CO)NC(=O)[C@@H](N)Cc1ccc(O)cc1 (H-YSLK([Leu-Ser-Tyr])-OMe) | 70% | Non-Toxic | Non-Toxic | Active | > 80% | inactive | 5% | Non-Toxic | Active | 37.72% | 47.25% | 15.35% | 80.2% | 0.77% | 18.8% | 0.26% | 79% | 68% | Active | Active | Activity [33]: Active; Activity [25]: Active; Activity [26]: Active; Activity [27]: Non-Toxic; Activity [28]: Non-Toxic; Activity [29]: Non-Toxic; Activity [30]: Non-Toxic; Activity [31]: Non-Toxic; residual activity [32]: 75%
